NPY-Y2 antag: NPY-Y2 receptor antagonists, primary screen, cell-based | Neuropeptide Y receptor type 2 (Homo sapiens), P49146 | NPY-Y2 expressing cells, antagonist mode | inhibition, % at 2.7 µM | 140,000 tested, 0.99% active; in the data active = inhibition above about 17%
NPY Y1 blocker: NPY-Y1 receptor antagonists, primary screen, cell-based; Neuropeptide Y receptor type 1 (Homo sapiens), P25929; AID 1040, 2008; inhibition, % at 3.6 µM; HEK293-CNG Y1 cells, membrane potential fluorescence; NPY at EC95, then isoproterenol; 200,000 tested, 1% active;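 active = inhibition above the campaign mean inhibition of all tested compounds plus 3 SD, cut at about 20% in these data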
Target sequence (P25929 whole entry, looked up): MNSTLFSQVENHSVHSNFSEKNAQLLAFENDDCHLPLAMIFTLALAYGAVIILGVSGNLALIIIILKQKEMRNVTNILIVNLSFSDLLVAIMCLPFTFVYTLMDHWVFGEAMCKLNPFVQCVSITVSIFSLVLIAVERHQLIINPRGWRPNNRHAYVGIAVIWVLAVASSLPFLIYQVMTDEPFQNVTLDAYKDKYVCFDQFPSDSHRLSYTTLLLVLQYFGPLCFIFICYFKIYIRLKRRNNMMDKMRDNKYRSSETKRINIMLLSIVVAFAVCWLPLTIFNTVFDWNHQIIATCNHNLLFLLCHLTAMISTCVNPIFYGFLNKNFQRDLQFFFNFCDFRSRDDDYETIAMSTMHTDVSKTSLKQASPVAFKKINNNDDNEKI
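Material: Y1- and CNG-channel-expressing HEK293 cells / Probe or stimulus: NPY 25 nM then isoproterenol 1 µM plus Ro 20-1724 25 µM / Doses: 3.6 µM single dose, DMSO 0.4% / Schedule: compound incubation 1 h at room temperature, readout 45 min post-stimulation / Signal: membrane potential fluorescence / Benchmarks: isoproterenol-only wells as full block versus NPY-plus-isoproterenol wells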
NPY1 pot ag: NPY-Y1 receptor potentiators or agonists, primary screen, cell-based. AID 1304, 2008. Neuropeptide Y receptor type 1 (Homo sapiens), P25929. NPY-Y1 expressing cells, potentiator/agonist activation. activation, % at 3.6 µM. 220,000 tested, 0.37% active; in the data active = activation above about 33%, passing the limit was not always enough;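 note: cells stimulated with NPY at EC10 then isoproterenol at EC100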
NPY-Y2 PAM-ag: NPY-Y2 potentiators or agonists, primary screen, cell-based; Neuropeptide Y receptor type 2 (Homo sapiens), P49146; cells expressing NPY-Y2, potentiator/agonist read-out; activation, % at 3.6 µM; 220,000 tested, 0.45% active; AID 1359, 2008; in the data active = activation above about 27%;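 note: cells stimulated with NPY near EC25 plus isoproterenol at EC100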
Each line names hits and unclear results; the compound was inactive in the other large screens. This is a sample that favours compounds with a hit; in the whole collection about 1.9% have one here.

c1ccc(Cc2nnc3sc(-c4ccccn4)nn23)cc1	none
CCOC(=O)c1ccc(CC(=O)c2ccc(O)cc2O)o1	NPY-Y2 PAM-ag 34.9
Cc1ccccc1NC(=O)C(C)n1c2ccccc2c2nc(=O)cc(C)n21 (centres undefined)	none (no result: NPY-Y2 antag, NPY Y1 blocker)
O=S(=O)(Nc1nc2ccccc2nc1NCC1CCCO1)c1cccc(Cl)c1 (centres undefined)	none (no result: NPY-Y2 antag, NPY Y1 blocker)
CN1CCN(NC(=O)c2cccc(C(F)(F)F)c2)CC1	none (no result: NPY-Y2 antag, NPY Y1 blocker)
CSc1ccc(Cl)c(C(=O)NCCOc2ccccc2)c1	none
CCCCNC(=O)c1onc(CSc2ccccc2CC)c1C(=O)O	NPY Y1 blocker 21.1
Cc1ccc(S(=O)(=O)N2CC3CCCN3c3ccc(C(F)(F)F)cc32)cc1 (centres undefined)	NPY-Y2 PAM-ag 28
CC1(C)CC(N2CCN(CCO)CC2)=CC(=S)N1	none (no result: NPY-Y2 antag, NPY Y1 blocker)
CCCCCCCCCCCCCCCC[n+]1cccc2ccccc21	none
Cc1ccc(S(=O)(=O)N2CCN(C)CC2)cc1-c1nnc2c3ccccc3c(C)nn12	NPY-Y2 antag 40, NPY Y1 blocker 37
CCCCC[n+]1cccc2c3ccccc3ccc21	none (no result: NPY-Y2 antag)
CNC(=O)COC(=O)c1ccccc1NC(=O)c1ccco1	none (no result: NPY-Y2 antag, NPY Y1 blocker)
Cc1ccn2cc(-c3ccc(NC(=O)c4ccco4)cc3)nc2c1	none
COC(=O)c1cc(NC(=O)CC2SC(=Nc3ccccc3)N(CCc3c[nH]c4ccccc34)C2=O)cc(C(=O)OC)c1 (centres undefined)	NPY1 pot ag 47, NPY-Y2 PAM-ag 35
Cc1ccc(CN2C3=NCCCN3c3ccccc32)cc1	none
COc1ccc(C(=O)c2coc3ccc(O)c(CN4CCCCC4)c23)cc1	NPY-Y2 antag 25, NPY Y1 blocker 20
CC(C)CCNC(=O)C(CC(C)C)N(Cc1ccc2c(c1)OCO2)C(=O)c1snc(C(N)=O)c1N (centres undefined)	none (no result: NPY-Y2 antag)
O=C(NCc1ccc(F)cc1)c1ccc(S(=O)(=O)Nc2cccc(C(F)(F)F)c2)cc1	NPY1 pot ag 48, NPY-Y2 PAM-ag 37
N#Cc1nc(COc2ccccc2)oc1N1CCN(Cc2ccccc2)CC1	NPY-Y2 antag 28, NPY Y1 blocker 21
COc1cccc(-c2cc(C(=O)Nc3ccc4c(c3)OCCO4)c3ccccc3n2)c1	none
S=C(NCc1ccccc1)N1CCN(C2CCCCC2)CC1	none (no result: NPY-Y2 antag, NPY Y1 blocker)
C=CCc1ccccc1OCCCCN1CCCC1	none
O=C(O)C1CC1c1ccc(Br)cc1 (centres undefined)	NPY Y1 blocker 31
N#CC1=C(N)Oc2n[nH]c(-c3cccnc3)c2C1c1ccc([N+](=O)[O-])o1 (centres undefined)	none (no result: NPY-Y2 antag)
CCOC(=O)C1(Cc2cccc(OC)c2)CCN(Cc2cccc3c2OCO3)CC1	NPY Y1 blocker 21.4 (no result: NPY-Y2 antag)
COc1cc(OC)c(OC)cc1CN1CCC(O)CC1	none (no result: NPY-Y2 antag, NPY Y1 blocker)
N#CCN1CCC2(O)CCCCC2C1c1ccc2c(c1)OCO2 (centres undefined)	none (no result: NPY-Y2 antag, NPY Y1 blocker)
CN1CCN(c2ccc(NC(=O)c3ccc(-c4ccc(Br)cc4)o3)cc2)CC1	NPY1 pot ag 41, NPY-Y2 PAM-ag 32 (no result: NPY-Y2 antag)
CCCCNC(=O)c1onc(CSc2ccc(C)c(C)c2)c1C(=O)O	none
COc1cccc(CN(C)C(=O)c2cc(COc3ccc4ncccc4c3)on2)c1	NPY Y1 blocker 21 (no result: NPY-Y2 antag)
CCOc1ccc(-n2c(SCc3ccc(C#N)cc3)nnc2-c2cccnc2)cc1	NPY-Y2 antag 25.6, NPY Y1 blocker 44.6
CS(=O)(=O)N1CCN(c2ccccc2NC(=O)c2ccc(-c3ccc(Cl)cc3Cl)o2)CC1	none
Cc1cccc(NC(=S)N(CCN(C)C)Cc2cc3cccc(C)c3[nH]c2=O)c1	none
COc1cccc(-c2cc(C(F)(F)F)nc(-n3ccc([N+](=O)[O-])n3)n2)c1	NPY Y1 blocker 21.3 (no result: NPY-Y2 antag)
Cc1ccc(Nc2nc(-c3ccc(O)c(O)c3)cs2)nc1	NPY1 pot ag 43.7, NPY-Y2 PAM-ag 50.9 (no result: NPY-Y2 antag)
Cc1ccc(N/C(N)=N/c2nc(CSc3nnc(C)s3)cc(=O)[nH]2)c(C)c1	NPY Y1 blocker 20 (no result: NPY-Y2 antag)
O=C(N/N=C/c1ccc[nH]1)c1ccc2c(c1)OCO2	none (no result: NPY-Y2 antag)
CCOC(=O)C(C)Sc1nc(-c2ccco2)cc(C(F)(F)F)c1C#N (centres undefined)	NPY-Y2 antag 19.9, NPY Y1 blocker 33.9
O=C(CSc1nc(-c2ccc(F)cc2)cc(C(F)(F)F)n1)NCCN1CCOCC1	none
O=C(N/N=C/c1ccc(-c2ccc(Br)cc2)o1)c1ccc2c(c1)OCO2	NPY Y1 blocker 20.8 (no result: NPY-Y2 antag)
CC(=O)Nc1nc2ccc(-c3nc4ccccc4o3)cc2s1	NPY1 pot ag 46.2, NPY-Y2 PAM-ag 37.4
COc1ccccc1C(=O)Nc1ccc(C2=NNC(=O)CC2C)cc1 (centres undefined)	NPY-Y2 antag 72, NPY Y1 blocker 96
c1ccc(CCCCNCC2COc3ccccc3O2)cc1 (centres undefined)	NPY Y1 blocker 20 (no result: NPY-Y2 antag)
O=C(c1cnccn1)N(Cc1ccco1)C1(C(=O)NC2CCCC2)CCCCC1	NPY-Y2 antag 33.2, NPY Y1 blocker 41.6
c1csc(COc2ccccc2CNC2CCCCC2)c1	NPY-Y2 antag 31, NPY Y1 blocker 23
C/C(=N\N(Cc1ccccc1)c1ccccc1)c1ccncc1	none (no result: NPY-Y2 antag)
CC(NCCC(Cc1ccccc1)c1ccco1)c1ccccc1 (centres undefined)	none (no result: NPY-Y2 antag, NPY Y1 blocker)
Nc1nn(-c2ccccc2)nc1C(=O)OCc1ccccc1	none (no result: NPY-Y2 antag, NPY Y1 blocker)
C1CCN(c2nc(N3CCCCC3)nc(N3CCNCC3)n2)CC1	NPY1 pot ag 103, NPY-Y2 PAM-ag 96
N#Cc1ccccc1OCC(=O)NC(=O)NCc1ccco1	none (no result: NPY-Y2 antag, NPY Y1 blocker)
Cc1ccc(C2CC(c3cccs3)n3nc(N)nc3N2)cc1 (centres undefined)	NPY Y1 blocker 22
Cc1ccc2nc(-c3ccc(NC(=S)NC(=O)C(C)C)cc3)sc2c1	NPY1 pot ag 50.7
O=c1c2ccccc2nc(-c2ccccc2)n1CCN1CCOCC1	none
COc1ccc(Cc2nc(C(=O)Nc3ccc(Cl)cc3)cs2)cc1	NPY-Y2 antag 19.1, NPY Y1 blocker 24.0
CCN(CC)c1c([N+](=O)[O-])c(=O)n(CC)c2ccccc12	none (no result: NPY-Y2 antag, NPY Y1 blocker)
CC(C)(C)c1ccc(CN2C3=NCCCN3c3ccccc32)cc1	NPY-Y2 antag 20, NPY Y1 blocker 25
COC(=O)c1cc(OC)c(OC)cc1NC(=O)c1cc(-c2ccccc2)nc2ccccc12	none
c1ccc(CN2c3ccccc3-c3nc4ccccc4n3C2c2ccccn2)cc1 (centres undefined)	NPY-Y2 antag 19, NPY Y1 blocker 37
CC(CNCc1ccc2c(c1)OCO2)NCc1ccc2c(c1)OCO2 (centres undefined)	NPY-Y2 antag 19, NPY Y1 blocker 24
COCC(=O)Nc1ccc(Br)cc1C	none (no result: NPY-Y2 antag)
O=C(COc1ccc2ccccc2c1CN1CCOCC1)N1CCc2ccccc21	NPY-Y2 antag 28, NPY Y1 blocker 22

From PubChem
